GPR7 antagonist: GPR7 receptor antagonists, primary screen, cell-based, fluorescence, single concentration; GPR7-expressing cells, fluorescence antagonist assay; inhibition, % at 4.4 µM; hit rate 1.1% among 290,000; Neuropeptides B/W receptor type 1 (Homo sapiens), P48145; AID 1861, 2009; in the data active means inhibition above about 16%, passing the limit was not always enough;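 further: cells stimulated with the agonist NPW; 0% = agonist with vehicle and 100% = vehicle without agonist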
Target sequence (P48145 whole entry, looked up): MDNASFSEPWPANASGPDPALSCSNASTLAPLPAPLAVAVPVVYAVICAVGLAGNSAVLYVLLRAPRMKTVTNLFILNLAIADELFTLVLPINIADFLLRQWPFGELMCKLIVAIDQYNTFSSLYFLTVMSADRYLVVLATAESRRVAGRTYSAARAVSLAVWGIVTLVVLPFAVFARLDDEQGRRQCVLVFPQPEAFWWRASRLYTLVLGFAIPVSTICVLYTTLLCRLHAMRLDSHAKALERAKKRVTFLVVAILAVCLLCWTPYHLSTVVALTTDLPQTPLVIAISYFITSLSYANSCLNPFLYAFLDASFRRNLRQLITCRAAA
OX1R antag-1: OX1R (HCRTR1) antagonists, primary screen, fluorescence, CHO/OX1R cells, Fluo-8 calcium, orexin A. Orexin/Hypocretin receptor type 1 (Homo sapiens), O43613. Fluo-8 calcium fluorescence. inhibition, % at 5 µM. hit rate 0.43% among 330,000. AID 434989, 2010;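 active means inhibition above its plate's threshold, mean inhibition of all tested compounds on the plate plus 3 SD, cut at about 37% in these data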;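 further: 0% = orexin A challenge wells and 100% = SB-334867-A antagonist wells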
OX1R antag-2: antagonists of human orexin 1 receptor (OX1R) | Orexin/Hypocretin receptor type 1 (Homo sapiens), O43613 | OX1R-expressing cells, FRET antagonist read-out | inhibition, % at 6.6 µM | hit rate 1.8% among 330,000 | AID 485270, 2010; in the data active means inhibition mostly above about 38%, no sharp cut-off; inactive means mostly below about 40%;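 further: 0% = agonist challenge alone and 100% = reference antagonist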
CHO parental Ca: ATP-evoked calcium signal inhibitors, parental CHO, primary screen, counter-screen for OX1R antagonist project, cell-based, fluorescence, Fluo-8 calcium dye; parental CHO-K1, ATP-induced calcium, Fluo-8 fluorescence; inhibition, % at 5.6 µM; hit rate 0.63% among 330,000; AID 463079, 2010;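 active means inhibition above that plate's mean sample inhibition plus 3 SD, cut at about 26% in these data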;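 further: 0% = ATP-challenged DMSO wells and 100% = DMSO wells without ATP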
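Material: Parental CHO cells | Reagent: ATP | Compound dosing: Single nominal dose of 5.6 µM per compound | Detection: Intracellular calcium via Fluo-8 no-wash fluorescent dye | Read-out: % inhibition of ATP-induced calcium mobilization | Benchmarks: Low control ATP plus DMSO, high control DMSO only | Replicates: Singlicate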
TAAR1 ag: human TAAR1 agonists, primary screen, Fluo-8 calcium fluorescence, CHO RD-HGA16 cells; Trace amine-associated receptor 1 (Homo sapiens), Q96RJ0; activation, % at 3 µM; vehicle wells 0%, saturating PEA agonist 100%; hit rate 0.99% among 360,000;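 active means activation above the mean activation of all test compounds in the run plus 3 SD, cut at about 38% in these data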
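Repeats: no replicates (n 1) | Material: CHO-derived RD-HGA16 cells with stable Gα16 and human TAAR1 | Technique: Kinetic Fluo-8 calcium fluorescence | Schedule: 17-24 h seeding, 75 min 37 °C dye, 30 min RT | Evaluation: % activation from peak over basal fluorescence ratio, DMSO-to-PEA scaled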
TAAR1 antag: human TAAR1 antagonists, primary screen, Fluo-8 calcium fluorescence, CHO RD-HGA16 cells. Trace amine-associated receptor 1 (Homo sapiens), Q96RJ0. antagonist. inhibition, % at 3 µM. hit rate 1.5% among 360,000;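 active means inhibition above a per-plate cutoff, the mean inhibition of test compounds on that plate plus 3 SD, cut at about 49% in these data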;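 further: 0% = DMSO plus EC80 beta-PEA response and 100% = DMSO alone without agonist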
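Test system: RD-HGA16 CHO cells with stable hTAAR1 and Gα16 / Probe or stimulus: EC80 β-phenethylamine stimulus / Times: seeding 17-24 h prior, 75-min 37 °C, 30-min RT dye loading / Detection: Fluo-8 calcium-sensitive fluorescence / Read-out basis: % inhibition scaled between DMSO and EC80 PEA controls / Repeats: singlicate, one well per test compound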
An asterisk follows results filed as active. Hits are enriched below; roughly 4.6% of the tested compounds scored in any of these assays.

`CCOc1ccccc1N(CC(=O)NCCc1ccc(OC)c(OC)c1)S(=O)(=O)c1ccccc1` gave GPR7 antagonist -7.7, OX1R antag-1 6.2, OX1R antag-2 75.7*, CHO parental Ca -16.0, TAAR1 ag 6.0 and TAAR1 antag -29.1.
c1ccc2c(c1)CCN(c1ncnc3nc[nH]c13)C2 was read as GPR7 antagonist -4.2, OX1R antag-1 -6.6, OX1R antag-2 19.4, CHO parental Ca -4.8, TAAR1 ag 0.8 and TAAR1 antag -7.8.
`CC(Oc1cc2oc(=O)c3c(c2cc1Cl)CCC3)C(=O)NC1CC(C)(C)NC(C)(C)C1` (centres undefined) gave GPR7 antagonist -6.6, OX1R antag-1 -24.6, OX1R antag-2 16.9, CHO parental Ca -25.8, TAAR1 ag 0.2 and TAAR1 antag -8.9.
`COC(=O)c1cc(C(=O)Nc2nnc(CC(C)C)s2)cc([N+](=O)[O-])c1` gave GPR7 antagonist -6.4, OX1R antag-1 -2.0, OX1R antag-2 22.4, CHO parental Ca -0.9, TAAR1 ag 0.8 and TAAR1 antag -14.2.
Screening COCCCNCCOCCOc1ccc(Cl)cc1C(C)(C)C returned GPR7 antagonist 35.2*, OX1R antag-1 -7.0, OX1R antag-2 3.8, CHO parental Ca -7.3, TAAR1 ag 15.6 and TAAR1 antag 9.6.
CC(CCC(C)C(C)(C)C)[C@@H]1CC[C@H]2C3C[C@H](OS(O)(=S)=S)[C@H]4C[C@H](OS(O)(=S)=S)[C@@H](OS(O)(=S)=S)C[C@]4(C)[C@H]3CC[C@]12C (some centres undefined) (tested in a mixture with another compound) was read as OX1R antag-1 101.1*, OX1R antag-2 65.6* and CHO parental Ca 83.8*.
For COc1ccc(N(CC(=O)NCc2ccccc2C)S(=O)(=O)c2ccccc2[N+](=O)[O-])c(OC)c1 the results were GPR7 antagonist 14.2, OX1R antag-1 14.4, OX1R antag-2 63.9*, CHO parental Ca -16.8, TAAR1 ag 5.2 and TAAR1 antag 21.9.
`CC(=O)N1CN(C2CC(C)(C)NC(C)(C)C2)Cc2c1sc1c2CCCC1` gave GPR7 antagonist 6.8, OX1R antag-1 -9.1, OX1R antag-2 15.9, CHO parental Ca -2.8, TAAR1 ag 3.2 and TAAR1 antag -11.5.
Screening O=C(CSc1nc2ccccc2c(=O)[nH]1)Nc1ccc(C(=O)O)cc1 returned GPR7 antagonist 20.1*, OX1R antag-1 4.1, OX1R antag-2 7.4, CHO parental Ca -3.1, TAAR1 ag 0.9 and TAAR1 antag -20.5.
For Cc1c(Cl)cccc1-n1c(SCC(=O)N(C)Cc2ccccc2)nnc1-c1ccncc1 the results were GPR7 antagonist 4.7, OX1R antag-1 -28.1, OX1R antag-2 12.3, CHO parental Ca -20.0, TAAR1 ag 9.3 and TAAR1 antag 4.9.
`O=c1[nH]c2ccccc2[nH]c1=O` gave GPR7 antagonist -7.2, OX1R antag-1 -2.9, OX1R antag-2 22.0, CHO parental Ca -6.5, TAAR1 ag -0.6 and TAAR1 antag -1.3.
For COC(=O)Cn1c(O)c(N=NC(=O)CNC(=O)c2ccncc2)c2ccccc21 the results were GPR7 antagonist -0.7, OX1R antag-1 -11.5, OX1R antag-2 70.2*, CHO parental Ca -10.6, TAAR1 ag 1.8 and TAAR1 antag -22.5.
CCc1nc2c(OCc3ccc(Cl)cc3)cccn2c1N(C)C(=O)c1ccncc1 was read as TAAR1 ag 0.5 and TAAR1 antag -19.1.
N#Cc1cccc(NC(=O)COC(=O)c2cccc(N3C(=O)c4ccccc4C3=O)c2)c1 was read as GPR7 antagonist 6.2, OX1R antag-1 -5.0, OX1R antag-2 26.3, CHO parental Ca -8.2, TAAR1 ag 8.0 and TAAR1 antag 60.1*.
O=c1[nH]c2cc([N+](=O)[O-])c([N+](=O)[O-])cc2[nH]c1=O was read as GPR7 antagonist -8.5, OX1R antag-1 -0.1, OX1R antag-2 56.1*, CHO parental Ca 0.5, TAAR1 ag 12.3 and TAAR1 antag -2.8.
